Rows were chosen to be rich in hits. Some 1.4% of all compounds tested hit in one or more screens of this group.
bovine MsrA act: activates bovine MsrA enzyme. purified bovine MsrA, absorbance read-out. hit rate 0.3% among 360,000. activation, % at 10.6 µM; in the data active means activation above about 7.5%;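 further: 0% = vehicle and 100% = reference activator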
MsrA inhibitor: inhibitors of bovine MsrA | inhibition, % at 15.5 µM | purified bovine MsrA, absorbance read-out | hit rate 0.75% among 360,000 | AID 651718;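 further: 0% = vehicle wells with enzyme and 100% = reference inhibitor wells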
ASAP1 inh: inhibitors of human ASAP1 ArfGAP activity; Q9ULH1; ASAP1-stimulated ARF1 GTP hydrolysis, GDP FP detection; inhibition, % at 16.5 µM; hit rate 0.19% among 360,000; AID 624377; in the data active means inhibition above about 25%;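 further: 0% = vehicle with enzyme and substrate and 100% = no enzyme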
Target sequence (Q9ULH1 325-724 limits assumed): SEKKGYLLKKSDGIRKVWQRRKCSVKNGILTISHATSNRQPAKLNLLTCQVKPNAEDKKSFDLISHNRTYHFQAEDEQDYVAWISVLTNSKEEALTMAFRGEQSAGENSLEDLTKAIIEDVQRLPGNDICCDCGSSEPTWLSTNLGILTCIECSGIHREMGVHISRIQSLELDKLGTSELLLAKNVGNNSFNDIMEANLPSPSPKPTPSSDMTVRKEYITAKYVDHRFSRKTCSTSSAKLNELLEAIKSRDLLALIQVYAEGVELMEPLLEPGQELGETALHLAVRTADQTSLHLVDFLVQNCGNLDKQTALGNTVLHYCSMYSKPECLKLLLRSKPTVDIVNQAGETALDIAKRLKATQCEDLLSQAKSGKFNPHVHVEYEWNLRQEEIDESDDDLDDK
ARFGAP1 inh: inhibits rat ARF GTPase activating protein 1; AID 651572; inhibition, % at 16.5 µM; Arfgap1-stimulated ARF1 GTP hydrolysis, GDP FP detection; Q62848; hit rate 0.26% among 360,000;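 active means inhibition above a per-plate limit, mean inhibition of low control wells plus 3 SD, cut at about 25% in these data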;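 further: 0% = DMSO wells with enzyme and 100% = wells lacking Arfgap1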
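Replicates: Single well per compound | Assay system: Truncated rat Arfgap1 GAP domain | Control set: No-Arfgap1 wells (100%) versus DMSO full-reaction wells (0%) | Times: Enzyme reaction 120 min at 25 °C after 20 min preincubation | Reagent: Human ARF1(Δ1-17)-GTP substrate | Measured by: Tracer-displacement fluorescence polarization with EDTA stop, 620/688 nm | Measure: Percent inhibition of Arfgap1-stimulated GTP hydrolysis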
MsrA inh confirm: bovine MsrA inhibition, confirmed | shares compounds with MsrA inhibitor | purified bovine MsrA, absorbance read-out | inhibition, % at 15.5 µM | hit rate 41% among 2,300 | AID 651822;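 further: coupled to thioredoxin reductase with NADPH and selenocystamine and DMSO as substrate; 0% = vehicle only and 100% = full effect of reference inhibitor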
* hit, by the source's call; . = no result shown. Unless noted, no stated cut-off is given here; in the data, active means inhibition above about 4.5%; inactive means the rest.

SMILES	bovine MsrA act	MsrA inhibitor	ASAP1 inh	ARFGAP1 inh	MsrA inh confirm
CCCCN(CC)C(=O)C1CCC(CNS(=O)(=O)c2cccc3nsnc23)CC1 (configuration not stated)	-6.6	1.1	4.8	11.8	.
COc1cc(C(=O)Nc2ccc(S(=O)(=O)Nc3ncccn3)cc2)c([N+](=O)[O-])cc1OC	-2.3	2.7	5.4	-8.7	.
NNc1nc(-c2ccccc2)c2cc(Cl)ccc2n1	-1.4	1.1	-0.8	-4.8	.
O=C(NN=Cc1ccc2c(c1)OCO2)C1CC1	-3.5	1.6	0.0	-3.2	.
CC1CCN(C2=NC(=O)/C(=C/c3cccc(O)c3)S2)CC1	-2.4	4.7*	8.2	3.0	2.4
COc1cc(/C=N/NC(=O)c2cccnc2)cc(Br)c1O	-10.4	4.7*	1.5	-16.8	4.1
O=c1[nH]ncc(N/N=C\c2ccc(O)cc2O)c1Cl	-3.9	6.5*	4.2	12.1	6.2*
Cc1cc(C(=O)N/N=C/c2sc(N3CCOCC3)nc2-c2ccccc2)c(C)o1	-1.5	17.4*	-9.5	-8.4	6.7*
COC(=O)Cn1c2ccccc2c2nc3ccccc3nc21	-4.0	6.7*	1.2	9.3	5.3*
CC1(C)CC(=O)c2sc(N3CCCCC3)nc2C1	-8.0	4.3	8.1	13.2	.
COc1cccc(/C=C2\SC(=O)N(CC(=O)NC3CCS(=O)(=O)C3)C2=O)c1 (configuration not stated)	-4.4	4.8*	-5.3	7.7	3.4
COc1ccc(-c2cc(C(F)F)n3ncc(C(=O)n4ccnc4C)c3n2)cc1	-10.0	4.7*	-1.5	10.6	11.4*
Cc1ccc(C(=O)N/N=C\c2ccc[nH]2)cn1	-2.9	6.6*	-4.8	3.2	4.2
COc1cccc(C(c2sc3ncnn3c2O)N2CCc3ccccc3C2)c1 (configuration not stated)	-3.0	0.3	-1.8	-2.1	.
COc1cccc(Nc2nc3ccccc3n3nnnc23)c1	-2.3	8.8*	5.4	5.1	7.9*
O=C(Nc1cccc(C(=O)O)c1)/C(=C\c1ccc2c(c1)OCO2)NC(=O)c1ccco1	-5.9	2.9	-12.6	0.2	.
O=C(N/N=C/C(Cl)=C/c1ccccc1)c1cnccn1	-6.3	9.6*	-2.4	-1.0	4.2
O=C1c2ccccc2C(=O)C1c1ccc(O)cc1	-4.7	4.9*	9.8	10.6	2.5
CCCCNC(=O)C[C@H]1C[C@@]2(C(=O)OC)C(=C[C@H](C(C)(C)C)O[C@@H]2C)N(Cc2ccccc2)C1=O	.	-0.5	-4.2	-4.8	.
O=[N+]([O-])c1ccc(OC2OCC(O)C(O)C2O)cc1 (configuration not stated)	.	2.3	0.7	9.0	.
COc1ccc(/C=N/N=C2/NC(=O)C(CC(=O)O)S2)cc1OS(=O)(=O)c1ccccc1 (configuration not stated)	-4.5	4.0	-11.1	-0.5	.
COc1ccc(OCCOc2ccc(/C=C3\C(=N)N4N=C(C)SC4=NC3=O)cc2)cc1	-2.1	0.7	9.0	-12.7	.
Cc1ccc(CNC(=O)CN2C(=O)COc3ccc(S(=O)(=O)N4CCCCC4)cc32)o1	-4.4	0.6	-10.9	-1.3	.
CCN(Cc1ccc(O)cc1)CC1CCCN(CCc2cccc(F)c2)C1 (configuration not stated)	-0.7	0.1	-7.4	-4.8	.
CCOC(=O)C1CCCN(C(=O)c2ccc(-c3ccccc3)cc2)CC1 (configuration not stated)	-0.7	-1.0	-4.8	-2.5	.
SMILES	bovine MsrA act	MsrA inhibitor	ASAP1 inh	ARFGAP1 inh	MsrA inh confirm
C[n+]1ccccc1/C=C/c1ccc([N+](=O)[O-])cc1	-3.2	6.0*	-6.3	0.4	6.8*
O=C(N/N=C/C(Cl)=C/c1ccccc1)c1ccco1	-6.8	8.5*	-1.5	8.3	6.6*
COC(=O)c1c(C)c2c(C)cc3ccccn3c-2c1C(=O)OC	-2.1	4.7*	-3.5	-11.1	3.2
O=C(N/N=C/C=C/c1ccccc1)c1ccncc1	-1.0	8.0*	1.1	-1.0	6.9*
O=C(N/N=C/c1ccc([N+](=O)[O-])cc1)c1ccc2nc[nH]c2c1	-0.7	5.6*	-1.8	5.0	4.8*
O=C(OC1CO[C@H]2O[C@@H]1[C@H](OC(=O)c1ccccc1)[C@H]2OC(=O)c1ccccc1)c1ccccc1 (some centres not stated)	-2.3	0.7	9.1	1.9	.
COc1cccc(/C=N/NC(=O)C(=O)N/N=C/c2cccc(OC)c2O)c1O	-1.5	-0.9	1.5	-4.0	.
Cc1nn(-c2ccccc2)c2nc(-c3ccco3)cc(C(=O)O)c12	-2.9	2.9	-10.7	4.5	.
O=C(Nc1ccccc1)C1C2/C=C\CCCCC21 (configuration not stated)	-6.6	-1.3	19.3	8.6	.
CC(C)CCNc1nc(N)c([N+](=O)[O-])c(NCCO)n1	-11.3	4.9*	0.5	0.5	5.1*

High-throughput results (PubChem)
